Reference: ChEMBL document CHEMBL5316316, “Designing Synthetic, Sulfated Glycosaminoglycan Mimetics That Are Orally Bioavailable and Exhibiting In Vivo Anticancer Activity” (J Med Chem, 2023)
Activity calls are given as the source filed them. The rule behind the calls is not given here.

Key:
[1] = Cytotoxicity against human HT-29 cells assessed as inhibition of spheroid growth; conditions: HT-29 cell spheroids
HT-29 [2] = experiment: Cytotoxicity against human HT-29 cells assessed as reduction in cell viability incubated for 60 to 72 hrs by MTT assay; format: toxicity, cell-based; conditions: time 60-72 hrs
How it was run: (§1)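 HT-29 monolayer cells were seeded at about 2.5 × 10^3 per well in DMEM:F12 with 10% FBS and incubated overnight at 37 °C, 5% CO2. Compound was added for 60–72 h. MTT (5 mg/mL in PBS) was added for 2–3 h, crystals were dissolved in DMSO and absorbance read at 590 nm. Results are percent of vehicle control, at least three replicates.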

Plasma [3] = experiment: Anticoagulant activity in pooled human plasma assessed as prolongation of activated partial thromboplastin time incubated for 4 mins by coagulometer analysis; format: functional, cell-free
How it was run: (§2)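 Pooled normal citrated human plasma (90 μL) mixed with 10 μL compound and 100 μL prewarmed ellagic acid APTT reagent, incubated 4 min at 37 °C, then recalcified with 100 μL prewarmed 25 mM CaCl2. Clot time read on a fibrometer (one-stage recalcification). Water blank gave the baseline. Concentration doubling APTT came from a quadratic trend-line fit.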

HT-29 [4] = experiment: Antitumor activity against human HT-29 cells xenografted in NCR nude mouse assessed as decrease in DCAMKL1 expression at 100 mg/kg, ip administered 3 times a week for 4.6 weeks by Western blot analysis; format: functional, organism-based
How it was run: (§3)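 Mice were randomized to 100 mg/kg IP three times/week for 4.6 weeks (14 doses). Tumors (n = 2/group) were dissociated and analysed by Western blot for LGR5, DCAMLK1 and BMI-1, and by flow cytometry for CD133+/CXCR4+ cells.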

Plasma [5] = experiment: Anticoagulant activity in human plasma assessed as prolongation of activated partial thromboplastin time by measuring concentration required to double APTT incubated for 4 mins by coagulometer analysis; format: functional, cell-free
How it was run: as §2

HT-29 [6] = experiment: Antitumor activity against human HT-29 cells xenografted in NCR nude mouse assessed as decrease in BMI-1 expression at 100 mg/kg, ip administered 3 times a week for 4.6 weeks by Western blot analysis; format: functional, organism-based
How it was run: as §3

HT-29 [7] = experiment: Antitumor activity against human HT-29 cells xenografted in NCR nude mouse assessed as decrease in LGR5 expression at 100 mg/kg, ip administered 3 times a week for 4.6 weeks by Western blot analysis; format: functional, organism-based
How it was run: as §3

HT-29 [8] = experiment: Cytotoxicity against human HT-29 cells assessed as reduction in cell viability at 400 uM incubated for 60 to 72 hrs by MTT assay; format: toxicity, cell-based; conditions: ht-29, 400 µM, time 60-72 hrs
How it was run: as §1

HT-29 [9] = experiment: Anticancer activity against human HT-29 cells assessed as inhibition of LGR5 expression level; format: functional, cell-based
Plasma [10] = experiment: Anticoagulant activity in pooled human plasma assessed as prolongation of activated partial thromboplastin time at 900 uM incubated for 4 mins by coagulometer analysis; format: functional
How it was run: as §2

HT-29 [11] = experiment: Antitumor activity against human HT-29 cells xenografted in NCR nude mouse assessed as reduction in tumor growth at 100 mg/kg, ip administered 3 times a week for 3 weeks; format: functional, organism-based
HT-29 [12] = experiment: Anticancer activity against human HT-29 cells assessed as inhibition of DCAMLK1 expression level; format: functional, cell-based
HT-29 [13] = experiment: Anticancer activity against human HT-29 cells assessed as inhibition of CXCR4+ expression level; format: functional, cell-based
HT-29 [14] = experiment: Anticancer activity against human HT-29 cells assessed as inhibition of CD133+ expression level; format: functional, cell-based
HT-29 [15] = experiment: Cytotoxicity against human HT-29 cells assessed as reduction in cell viability at 100 uM incubated for 60 to 72 hrs by MTT assay; format: toxicity, cell-based; conditions: ht-29, 100 µM, time 60-72 hrs
How it was run: as §1

Mus musculus = experiment: Antithrombotic activity in ICR mouse model of tail-bleeding assessed as increase in blood loss at 100 mg/kg, iv

Question: What does the source list for `O=c1c(OS(=O)(=O)[O-])c(-c2ccc(OS(=O)(=O)[O-])c(OS(=O)(=O)[O-])c2)oc2cc(OS(=O)(=O)[O-])cc(OCC3CCC(COc4cc(OS(=O)(=O)[O-])cc5oc(-c6ccc(OS(=O)(=O)[O-])c(OS(=O)(=O)[O-])c6)c(OS(=O)(=O)[O-])c(=O)c45)CC3)c12.[Na+].[Na+].[Na+].[Na+].[Na+].[Na+].[Na+].[Na+]` (stereo not drawn)?
Answer: IC50 [1]: 4 µM; Activity (HT-29 [2]): Non-Toxic

Question: For `CC(C)CCC[C@@H](C)[C@H]1CC[C@H]2[C@@H]3CC=C4C[C@@H](OCCCCCOc5cc(-c6oc7cc(OS(=O)(=O)[O-])cc(OCCCOc8cc(OS(=O)(=O)[O-])cc9oc(-c%10ccc(OS(=O)(=O)[O-])c(OS(=O)(=O)[O-])c%10)c(OS(=O)(=O)[O-])c(=O)c89)c7c(=O)c6OS(=O)(=O)[O-])ccc5OS(=O)(=O)[O-])CC[C@]4(C)[C@H]3CC[C@]12C.[Na+].[Na+].[Na+].[Na+].[Na+].[Na+].[Na+]`, which IC50 [1] is on record?
Answer: 11.5 µM

Question: And the Activity (Plasma [3])?
Answer: Dose-Dependent Effect

Question: And the Activity (HT-29 [4])?
Answer: Active

Question: And the Activity (Plasma [5])?
Answer: Active

Question: What about the Activity (HT-29 [6]) of the same compound?
Answer: Active

Question: What about the Activity (HT-29 [7]) of the same compound?
Answer: Active

Question: What about the Activity (HT-29 [8]) of the same compound?
Answer: Toxic

Question: Which results are given for `O=c1c(OS(=O)(=O)[O-])c(-c2ccc(OS(=O)(=O)[O-])c(OS(=O)(=O)[O-])c2)oc2cc(OS(=O)(=O)[O-])cc(OCCCOc3cc(OS(=O)(=O)[O-])cc4oc(-c5ccc(OS(=O)(=O)[O-])c(OS(=O)(=O)[O-])c5)c(OS(=O)(=O)[O-])c(=O)c34)c12.[Na+].[Na+].[Na+].[Na+].[Na+].[Na+].[Na+].[Na+]`?
Answer: IC50 [1]: 29.6 µM; Activity (Plasma [3]): Dose-Dependent Effect; Activity (HT-29 [9]): Active; APTT (Plasma [10]): 68 s; Activity (HT-29 [11]): Active; Activity (HT-29 [12]): Active; Activity (HT-29 [2]): Non-Toxic; Activity (HT-29 [13]): Active; Activity (HT-29 [14]): Active

Question: What does the source list for `CC(C)CCC[C@@H](C)[C@H]1CC[C@H]2[C@@H]3CC=C4C[C@@H](OCCCCCCCCOc5cc(-c6oc7cc(OS(=O)(=O)[O-])cc(OCCCOc8cc(OS(=O)(=O)[O-])cc9oc(-c%10ccc(OS(=O)(=O)[O-])c(OS(=O)(=O)[O-])c%10)c(OS(=O)(=O)[O-])c(=O)c89)c7c(=O)c6OS(=O)(=O)[O-])ccc5OS(=O)(=O)[O-])CC[C@]4(C)[C@H]3CC[C@]12C.[Na+].[Na+].[Na+].[Na+].[Na+].[Na+].[Na+]`?
Answer: IC50 [1]: 0.8 µM; Activity (Plasma [3]): Dose-Dependent Effect; Activity (Plasma [5]): Active; Activity (HT-29 [15]): Toxic; Activity (Mus musculus): Active
